The results in this text go back to ChEMBL document CHEMBL4622869, “Discovery and structure-activity relationships study of positive allosteric modulators of the M3 muscarinic acetylcholine receptor” (Bioorg Med Chem, 2020).

The structures appear in SMILES notation.

For this assay, the target named is T1, Muscarinic acetylcholine receptor M5 (Rattus norvegicus) (UniProt P08911).
T1 sequence (whole entry): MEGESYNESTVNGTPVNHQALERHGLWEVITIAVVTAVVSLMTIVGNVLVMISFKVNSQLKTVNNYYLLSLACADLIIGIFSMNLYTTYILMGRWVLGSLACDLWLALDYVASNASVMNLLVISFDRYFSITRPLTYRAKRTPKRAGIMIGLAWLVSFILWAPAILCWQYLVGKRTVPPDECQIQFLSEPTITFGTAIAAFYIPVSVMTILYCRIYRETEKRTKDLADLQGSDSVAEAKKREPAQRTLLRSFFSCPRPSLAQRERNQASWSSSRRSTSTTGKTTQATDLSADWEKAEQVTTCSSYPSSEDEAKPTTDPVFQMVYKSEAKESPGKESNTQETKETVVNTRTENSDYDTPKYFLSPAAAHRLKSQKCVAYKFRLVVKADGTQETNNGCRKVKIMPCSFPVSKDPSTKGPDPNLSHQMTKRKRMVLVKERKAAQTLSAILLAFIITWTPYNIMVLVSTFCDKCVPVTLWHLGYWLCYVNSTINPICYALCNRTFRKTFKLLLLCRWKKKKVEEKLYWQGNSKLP
The assay can be described thus: Positive allosteric modulation of recombinant rat muscarinic acetylcholine receptor M5 expressed in CHOK1 cells assessed as increase in carbachol-induced intracellular calcium flux at 10 uM preincubated for 5 mins followed by carbachol addition by Fluo4-AM dye based FLIPR assay relative to carbachol. The settings on record: CHO-K1. The assay is classed as functional, cell-based. An outline of the steps:
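CHO-K1 cells stably expressing human or rat M1–M5; M2 and M4 lines also co-express human Gα16. Cells loaded with 3.1 μM Fluo-4 AM in HBSS/20 mM HEPES pH 7.5/BSA/2.5 mM probenecid for ~2 h at room temperature. Test substance at 10 μM final, then carbachol (0.0024 nM–100 μM) ~5 min later; Ca2+ read by FLIPR Tetra. Fold shift = carbachol EC50 without / with test substance, from logistic fits.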

Take `CC[C@@H]1CCCN1Cc1sc(NC(=O)c2cnc(N3CCC(C(=O)O)CC3)cn2)nc1-c1ccc(OC)c(C(F)(F)F)c1.Cl.Cl`: the fold change (FC) was determined as 110.
